According to ChEMBL document CHEMBL3352813, “Prostaglandin Derivatives: Nonaromatic Phosphodiesterase-4 Inhibitors from the Soft Coral Sarcophyton ehrenbergi” (J Nat Prod, 2014):

Assays:
[1] = target: T1, 3',5'-cyclic-AMP phosphodiesterase 4D (Homo sapiens, UniProt Q08499); assay: Inhibition of human PDE4D2 catalytic domain (86 to 413 amino acids) expressed in Escherichia coli strain BL21 after 15 mins using [3H]-cAMP by liquid scintillation counting
Procedure, shortened: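 IC50 determined against PDE4D2 only for compounds that gave more than 50% inhibition in the 10 μM primary screen. Substrate was [3H]cAMP and read-out was liquid scintillation counting. Enzyme was produced using LB medium. Rolipram served as the reference inhibitor. The method otherwise follows the authors' earlier reports.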

[2] = target: T1, 3',5'-cyclic-AMP phosphodiesterase 4D; assay: Inhibition of human PDE4D2 catalytic domain (86 to 413 amino acids) expressed in Escherichia coli strain BL21 at 10 uM after 15 mins using [3H]-cAMP by liquid scintillation counting
Procedure, shortened: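 Single-point primary screen of percent inhibition against PDE4D2 at an initial concentration of 10 μM, using [3H]cAMP as substrate and liquid scintillation counting of radioactivity. Enzyme was produced using LB medium. Rolipram served as the reference inhibitor. The method follows the authors' earlier reports.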

T1 sequence (Q08499 whole entry, the tested form may be a part): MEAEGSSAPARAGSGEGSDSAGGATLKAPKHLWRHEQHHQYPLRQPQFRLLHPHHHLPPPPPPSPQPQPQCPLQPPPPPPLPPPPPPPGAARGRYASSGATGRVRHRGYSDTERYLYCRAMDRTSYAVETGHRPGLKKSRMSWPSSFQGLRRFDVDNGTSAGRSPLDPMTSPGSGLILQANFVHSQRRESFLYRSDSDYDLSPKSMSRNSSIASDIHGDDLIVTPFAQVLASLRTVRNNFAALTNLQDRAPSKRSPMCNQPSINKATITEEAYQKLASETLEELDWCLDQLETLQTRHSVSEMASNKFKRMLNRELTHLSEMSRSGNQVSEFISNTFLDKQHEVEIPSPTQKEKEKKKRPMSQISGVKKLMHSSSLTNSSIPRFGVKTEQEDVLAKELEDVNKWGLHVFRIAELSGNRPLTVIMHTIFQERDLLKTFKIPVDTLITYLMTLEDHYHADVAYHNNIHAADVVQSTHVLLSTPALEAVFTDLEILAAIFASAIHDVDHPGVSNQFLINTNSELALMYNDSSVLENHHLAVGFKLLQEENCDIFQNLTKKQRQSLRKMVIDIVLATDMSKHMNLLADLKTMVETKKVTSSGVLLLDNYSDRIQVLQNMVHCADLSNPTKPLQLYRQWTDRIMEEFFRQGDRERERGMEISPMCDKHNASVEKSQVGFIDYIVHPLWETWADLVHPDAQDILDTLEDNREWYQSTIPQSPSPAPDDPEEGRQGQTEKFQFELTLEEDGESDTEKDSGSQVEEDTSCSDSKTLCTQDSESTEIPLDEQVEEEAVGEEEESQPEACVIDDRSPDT

Row | SMILES | IC50 [1] | inhibition [2]
1 | CCC(CC[C@@H](/C=C/[C@@H]1[C@@H](C/C=C\CCCC(=O)OC)[C@@H](OC(C)=O)C[C@H]1OC(C)=O)OC(C)=O)OC(C)=O (stereo partly specified) | 3.7 µM | 66.5%
2 | CCC(=O)CC[C@H](O)/C=C/[C@@H]1[C@@H](C/C=C\CCCC(=O)O)[C@@H](O)C[C@H]1O |  | 10.1%
3 | CCC(=O)CC[C@H](O)/C=C/[C@@H]1[C@@H](C/C=C\CCCC(=O)OC)[C@@H](O)C[C@H]1OC(C)=O |  | 21.9%
4 | CCC(CC[C@@H](/C=C/[C@@H]1[C@@H](C/C=C\CCCC(=O)OC)[C@@H](OC(=O)[C@](OC)(c2ccccc2)C(F)(F)F)C[C@H]1OC(C)=O)OC(=O)[C@](OC)(c1ccccc1)C(F)(F)F)OC(C)=O (stereo partly specified) | 3.6 µM | 58%
5 | CCC(CC[C@@H](/C=C/[C@@H]1[C@@H](C/C=C\CCCC(=O)OC)[C@@H](OC(C)=O)C[C@H]1OC(C)=O)OC(=O)[C@@](OC)(c1ccccc1)C(F)(F)F)OC(C)=O (stereo partly specified) |  | 15.1%
6 | CCCCC[C@@H](/C=C/[C@@H]1[C@@H](CCCCCCC(=O)OC)[C@@H](O)C[C@H]1OC(C)=O)OC(C)=O |  | 41.7%
7 | CCC(CC[C@@H](/C=C/[C@@H]1[C@@H](C/C=C\CCCC(=O)OC)[C@@H](OC(=O)[C@@](OC)(c2ccccc2)C(F)(F)F)C[C@H]1OC(C)=O)OC(=O)[C@@](OC)(c1ccccc1)C(F)(F)F)OC(C)=O (stereo partly specified) | 5.9 µM | 51.1%
8 | CCC(=O)CC[C@@H](/C=C/[C@@H]1[C@@H](C/C=C\CCCC(=O)O)[C@@H](O)C[C@H]1OC(C)=O)OC(C)=O | 16.9 µM | 50.4%
9 | CCC(=O)CC[C@@H](/C=C/[C@@H]1[C@@H](C/C=C\CCCC(=O)OC)[C@@H](OC(C)=O)C[C@H]1OC(C)=O)OC(C)=O | 10.6 µM | 65%
10 | CCC(CC[C@@H](/C=C/[C@@H]1[C@@H](C/C=C\CCCC(=O)OC)[C@@H](O)C[C@H]1OC(C)=O)OC(C)=O)OC(C)=O (stereo partly specified) |  | 38.7%
11 | CCC(CC[C@H](O)/C=C/[C@@H]1[C@@H](C/C=C\CCCC(=O)OC)[C@@H](O)C[C@H]1OC(C)=O)OC(C)=O (stereo partly specified) |  | -6.05%
12 | CCC(CC[C@@H](/C=C/[C@@H]1[C@@H](C/C=C\CCCC(=O)OC)[C@@H](OC(C)=O)C[C@H]1OC(C)=O)OC(=O)[C@](OC)(c1ccccc1)C(F)(F)F)OC(C)=O (stereo partly specified) |  | 28.4%
13 | CCCCC[C@@H](/C=C/[C@@H]1[C@@H](C/C=C\CCCC(=O)OC)[C@@H](OC(C)=O)C[C@H]1OC(C)=O)OC(C)=O | 1.4 µM | 94.6%
14 | CCCCC[C@@H](/C=C/[C@@H]1[C@@H](C/C=C\CCCC(=O)OC)[C@@H](O)C[C@H]1OC(C)=O)OC(C)=O | 5.5 µM | 71.9%
15 | CCC(O)CC[C@H](O)/C=C/[C@@H]1[C@@H](C/C=C\CCCC(=O)O)[C@@H](O)C[C@H]1O (stereo partly specified) |  | -3.93%
16 | CCC(=O)CC[C@@H](/C=C/[C@@H]1[C@@H](C/C=C\CCCC(=O)OC)[C@@H](O)C[C@H]1OC(C)=O)OC(C)=O | 12.1 µM | 57.2%
17 | CCC(CC[C@H](O)/C=C/[C@@H]1[C@@H](C/C=C\CCCC(=O)O)[C@@H](O)C[C@H]1OC(C)=O)OC(C)=O (stereo partly specified) |  | 3.12%
18 | CCC(=O)CC[C@H](O)/C=C/[C@@H]1[C@@H](C/C=C\CCCC(=O)O)[C@@H](O)C[C@H]1OC(C)=O |  | 26%
19 | CCCCC[C@@H](/C=C/[C@@H]1[C@@H](C/C=C\CCCC(=O)OC)[C@@H](OC(C)=O)C[C@H]1O)OC(C)=O | 4.7 µM | 74.7%
20 | CCC(CC[C@H](O)/C=C/[C@@H]1[C@@H](C/C=C\CCCC(=O)OC)[C@@H](OC(C)=O)C[C@H]1OC(C)=O)OC(C)=O (stereo partly specified) |  | 11.4%
21 | CCCCC[C@@H](/C=C/[C@@H]1[C@@H](/C=C/CCCCC(=O)OC)[C@@H](O)C[C@H]1OC(C)=O)OC(C)=O | 7.2 µM | 57.3%
